Screening results deposited in PubChem by Sanford-Burnham Center for Chemical Genomics.
SENP8 block-1 – blocks human SENP8 cleavage of Nedd8 substrate. Q96LD8. recombinant SENP8, Nedd8 substrate fluorescence. inhibition, % at 20 µM. 0.64% of 360,000 active. AID 602440; in the data active means inhibition mostly above about 40%, no sharp cut-off; inactive means mostly below about 27%
SENP8 block-2 – SENP8 protease inhibition; purified SENP8, Z-RLRGG-aminoluciferin cleavage, luminescence; inhibition, % at 10 µM; 1.2% of 330,000 active; AID 2540; in the data active means inhibition above about 50%
SENP6 block – inhibitors of human SENP6 protease. inhibition, % at 10 µM. Recombinant SENP6 catalytic domain, aminoluciferin luminescence. Q9GZR1. 1.8% of 330,000 active;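 active means inhibition above about 50% at the single tested dose, limit read from the data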
SENP7 inh – blocks the human protease SENP7 | Q9BQF6 | recombinant SENP7, Z-RLRGG-aminoluciferin luminescence, 40 min | inhibition, % at 5 µM | 1.5% of 330,000 active | AID 434973;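 active means inhibition above about 50% at the single test dose, limit read from the data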
Target sequence (Q9BQF6 706-1050 limits assumed): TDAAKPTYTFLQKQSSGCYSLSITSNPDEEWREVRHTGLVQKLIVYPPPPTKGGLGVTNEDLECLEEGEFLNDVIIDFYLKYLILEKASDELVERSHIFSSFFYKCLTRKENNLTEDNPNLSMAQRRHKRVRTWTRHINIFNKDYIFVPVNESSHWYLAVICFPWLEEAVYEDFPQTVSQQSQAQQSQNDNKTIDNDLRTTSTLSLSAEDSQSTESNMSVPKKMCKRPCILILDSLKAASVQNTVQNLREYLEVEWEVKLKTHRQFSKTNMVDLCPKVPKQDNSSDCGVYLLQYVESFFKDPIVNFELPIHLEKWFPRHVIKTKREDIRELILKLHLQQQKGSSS
UBC13 inh – inhibitors of human UBC13 polyubiquitin chain formation; TR-FRET; 0.47% of 330,000 active; P61088; inhibition, % at 20 µM; in the data active means inhibition above about 45%, passing the limit was not always enough
Target sequence (P61088 whole entry, looked up): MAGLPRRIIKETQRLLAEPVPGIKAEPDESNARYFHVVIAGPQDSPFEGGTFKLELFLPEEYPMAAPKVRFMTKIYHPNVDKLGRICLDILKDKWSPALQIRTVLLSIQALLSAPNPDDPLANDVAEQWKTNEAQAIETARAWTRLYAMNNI
Apaf-1 inh – blocks human Apaf-1 apoptosome activity; O14727; reconstituted apoptosome caspase-3 activity, DEVD-Rh110 fluorescence; inhibition, % at 20 µM; 0.71% of 330,000 active; active means inhibition of at least 40% at 20 µM
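Medium: Hepes buffer, pH 7.5 / System: biochemical Apaf-1 apoptosome reconstitution / Measured by: Rh110 fluorescence, excitation 480 nm, emission 540 nm / Times: compound with Apaf-1, dATP, procaspase-3 30 min, then 50 min reaction, room temperature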
SENP8 conf – human SENP8 inhibition, confirmed. shares compounds with SENP7 inh. Recombinant SENP8, Z-RLRGG-aminoluciferin luminescence, 60 min. inhibition, % at 12.5 µM. 40% of 6,200 active. AID 488912;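 active means mean inhibition across replicates above about 50%, limit read from the data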
SENP6 conf – human SENP6 inhibition, confirmed | recombinant SENP6, Z-RLRGG-aminoluciferin luminescence | 58% of 6,200 active | inhibition, % at 12.5 µM | shares compounds with SENP7 inh
SENP7 confirm – confirmation of human SENP7 protease inhibitors; inhibition, % at 12.5 µM; recombinant SENP7, Z-RLRGG-aminoluciferin luminescence, 40 min; shares compounds with SENP7 inh; 69% of 6,200 active; AID 488917
Casp3 SENP sel – selectivity test for SENP inhibitors: human caspase-3 inhibition. purified caspase-3, Z-DEVD-aminoluciferin luminescence, 60 min. inhibition, % at 12.5 µM. AID 488918. shares compounds with SENP7 inh. 60% of 6,200 active;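 active means mean inhibition above about 50%, limit read from the data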
Luc interf – counter-screen for SENP inhibitors: luminescence interference; shares compounds with SENP7 inh; Pre-incubated SENP8/Z-RLRGG-aminoluciferin, luciferase luminescence interference; inhibition, % at 12.5 µM; 39% of 6,200 active; AID 488919;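 active means mean inhibition above about 50% when retested at one dose, limit read from the data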
Large screens that a line does not name were inactive (follow-up assays come after a bar, where shown). Shown are actives, neighbours in structure and some others; about 3% of the full set was active somewhere.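 How the source made its calls, unless noted: active means mean inhibition above about 50% in the one-dose retest (limit read from the data); inactive means the rest.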

Cc1c(-c2ccc(Br)cc2)nc2ccccn12	SENP8 block-2 88, SENP6 block 96, SENP7 inh 90 | SENP8 conf inactive | SENP6 conf 88 | SENP7 confirm 100 | Casp3 SENP sel 88 | Luc interf 89
Cc1cccc(-c2cc3nc(-c4ccccc4)cc(=O)n3[nH]2)c1	SENP8 block-2 88, SENP6 block 89, SENP7 inh 51 | SENP8 conf inactive | SENP6 conf 74 | SENP7 confirm inactive | Casp3 SENP sel inactive | Luc interf inactive
COc1ccc2nc(NC(=O)c3ccc(F)cc3)sc2c1	SENP6 block 64.1, SENP7 inh 90.5 | SENP8 conf inactive | SENP6 conf inactive | SENP7 confirm inactive | Casp3 SENP sel inactive | Luc interf inactive
O=C(Nc1ccc(C(=O)NCC2CCN(Cc3ccccc3F)CC2)cc1)C1=CSCCO1	none
COc1ccc(-c2cc(-c3ccccc3)nc(=O)[nH]2)cc1	none
CNc1ncnc2c1ncn2[C@H]1CN(Cc2ccc(OC)cc2)C[C@@H](CO)O1	none (no result: SENP8 block-2, SENP6 block, SENP7 inh, UBC13 inh, Apaf-1 inh)
Oc1sc(C=Nc2ccccc2)c2ccccc12	SENP8 block-2 62, SENP7 inh 60 | SENP8 conf 81 | SENP6 conf 83 | SENP7 confirm 96 | Casp3 SENP sel 53 | Luc interf 82
Cc1nn(-c2ccccc2Cl)c(Cl)c1/C=N/Nc1cccc(C(=O)O)c1	SENP8 block-2 97, SENP6 block 97, SENP7 inh 95 | SENP8 conf 99 | SENP6 conf 101 | SENP7 confirm 103 | Casp3 SENP sel 91 | Luc interf 98
O=C(NC1CCCCC1)C(Cc1ccccc1)N1C(=O)C2C3CCC(C3)C2C1=O (stereo not given)	SENP7 inh 80 | SENP8 conf inactive | SENP6 conf inactive | SENP7 confirm inactive | Casp3 SENP sel inactive | Luc interf inactive
O=C(Nc1ccc2c(c1)OCCO2)c1cc2ccccc2o1	SENP8 block-2 61, SENP6 block 81, SENP7 inh 78 | SENP8 conf inactive | SENP6 conf 84 | SENP7 confirm 97 | Casp3 SENP sel 80 | Luc interf 79
CC(=O)C1=C(O)C(=CC=Cc2ccccc2)OC1=O	none (no result: SENP8 block-2, SENP6 block, SENP7 inh, UBC13 inh, Apaf-1 inh)
O=C(COc1ccc2ccccc2c1)Nc1nccs1	SENP8 block-2 66.3, SENP6 block 61.0, SENP7 inh 77.3 | SENP8 conf inactive | SENP6 conf 88.9 | SENP7 confirm 98.9 | Casp3 SENP sel 81.4 | Luc interf 75.9
CC(=Nc1cccc(O)c1)c1sc2ccccc2c1O	SENP8 block-2 89.7, SENP6 block 91.1, SENP7 inh 89.7 | SENP8 conf 84.3 | SENP6 conf 81.7 | SENP7 confirm 93.2 | Casp3 SENP sel 54.2 | Luc interf 72.3
Cc1oc2ncnc(N)c2c1C	none
O=C(c1ccc(Cl)s1)N1CCc2ccccc21	SENP8 block-2 81, SENP6 block 89, SENP7 inh 89 | SENP8 conf 54 | SENP6 conf 68 | SENP7 confirm 81 | Casp3 SENP sel 80 | Luc interf 54
Cc1ccc(C)c(NC(=O)c2cc3ccccc3o2)c1	SENP7 inh 53 | SENP8 conf 52 | SENP6 conf inactive | SENP7 confirm 78 | Casp3 SENP sel 58 | Luc interf inactive
Cc1ccc(/C(N)=N/OC(=O)CCC2CCCCC2)cc1	none
COc1ccc(/C=C/C2=NN(C)C(=O)CC2)cc1	SENP8 block-2 69, SENP6 block 78, SENP7 inh 83 | SENP8 conf 81 | SENP6 conf 80 | SENP7 confirm 94 | Casp3 SENP sel 93 | Luc interf 80
O=C(CC[C@H]1O[C@@H](n2ccc(=O)[nH]c2=O)[C@H](O)[C@@H]1O)N[C@@H](Cc1ccccc1)C(=O)NCc1ccccc1	none (no result: SENP8 block-2, SENP6 block, SENP7 inh, UBC13 inh, Apaf-1 inh)
C#CCOCCOCCOCCNc1nc(N2CCN(C(=O)[C@H](CCCCN)n3cc(CCC(=O)O)nn3)CC2)nc(N2CCN(C(=O)[C@H](Cc3ccc(O)cc3)n3cc(CCO)nn3)CC2)n1	none (no result: SENP8 block-2, SENP6 block, SENP7 inh, UBC13 inh, Apaf-1 inh)
CCCOc1cccc(-c2nn(-c3ccccc3)cc2/C=C(\C#N)C(=O)NCCCn2ccnc2)c1	none
CC(C)c1cc(Cn2c3ccccc3c(=O)n2C(C)Cn2cc(-c3ccccc3)nn2)on1 (stereo not given)	none (no result: SENP8 block-2, SENP6 block, SENP7 inh, UBC13 inh, Apaf-1 inh)
